Each block holds one compound with its values, some of them ahead of it.
Columns and labels:
[1] = biological target: T1, Alpha-1D adrenergic receptor (Homo sapiens, UniProt P25100); assay: Displacement of 7-methoxy-[3H]-prazosin from human alpha1D adrenergic receptor expressed in CHO-K1 cell membranes incubated for 60 mins by liquid scintillation counting analysis
T1 sequence (P25100 whole entry): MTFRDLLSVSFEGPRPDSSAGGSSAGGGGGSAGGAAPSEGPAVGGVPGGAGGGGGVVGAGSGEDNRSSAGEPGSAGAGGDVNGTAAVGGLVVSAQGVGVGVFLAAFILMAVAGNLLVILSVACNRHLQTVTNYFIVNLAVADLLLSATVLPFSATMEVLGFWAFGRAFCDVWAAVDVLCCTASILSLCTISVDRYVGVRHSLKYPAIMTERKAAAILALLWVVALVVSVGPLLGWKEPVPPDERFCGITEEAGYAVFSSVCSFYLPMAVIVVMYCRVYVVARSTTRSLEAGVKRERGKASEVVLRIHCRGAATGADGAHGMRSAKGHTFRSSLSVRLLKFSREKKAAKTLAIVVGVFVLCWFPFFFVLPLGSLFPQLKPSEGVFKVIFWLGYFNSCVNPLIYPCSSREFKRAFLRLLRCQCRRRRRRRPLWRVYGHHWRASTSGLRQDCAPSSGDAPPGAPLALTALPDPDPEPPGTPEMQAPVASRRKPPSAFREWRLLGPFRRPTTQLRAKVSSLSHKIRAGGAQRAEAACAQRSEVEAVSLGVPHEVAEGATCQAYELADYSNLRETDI
In short: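 CHO-K1 stable-line membranes (10 µg protein), 2.5 nmol/L ligand, Tris-HCl pH 7.5 with MgCl2, EDTA and 0.5% BSA, 12 compound concentrations, room temperature. Filtered and counted; nonspecific binding with 10 µmol/L phentolamine. IC50 by logistic regression, converted to Ki by Cheng-Prusoff with Kd 0.93 (α1A), 0.35 (α1B), 0.26 (α1D) nmol/L. Triplicate mean, 95% CI.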

hERG (KCNH2) = hERG (KCNH2) (Homo sapiens, UniProt Q12809); assay: Inhibition of human ERG channel expressed in CHO cells assessed as peak tail current at 10 uM incubated for 5 mins by patch-clamp assay; format: cell-based; settings: CHO cells expressing human ERG channel
In short: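 CHO cells stably expressing hERG, grown at 32 °C, 5% CO2 in Ham's F-12 with 10% FBS and 500 µg/mL Geneticin. Population patch clamp with PBS (Ca/Mg) outside, KCl/MgCl2/EGTA/HEPES pH 7.3 inside, amphotericin B perforation. Holding −80 mV, step to 40 mV 2 s, then −50 mV 2 s. Peak tail current taken before and after 5 min compound exposure, inhibition = 100 − post/pre×100, n = 3 or 4.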

Homo sapiens [2] = species: Homo sapiens; assay: Selectivity ratio of Ki for human alpha1A adrenergic receptor to Ki for human alpha1D adrenergic receptor
In short: (§1)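 Membranes from CHO-K1 cells stably expressing human α1A, α1B or α1D receptors (10 µg protein) incubated 60 min at room temperature with 2.5 nmol/L 7-methoxy[3H]-prazosin and 12 compound concentrations in Tris-HCl pH 7.5 buffer with MgCl2, EDTA, 0.5% BSA. Bound counts taken after filtration; nonspecific binding defined with 10 µmol/L phentolamine.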

Homo sapiens [3] = species: Homo sapiens; assay: Selectivity ratio of Ki for human alpha1B adrenergic receptor to Ki for human alpha1D adrenergic receptor; in short: as §1
Rattus norvegicus [4] = assay: Inhibition of nonvoiding contractions during urinary storage phase in iv dosed Wistar rat with bladder outlet obstruction after 10 mins by cystometrogram; format: functional
Urinary bladder = assay: Inhibition of (R)-(-)-phenylephrine hydrochloride-induced contractions in Wistar rat bladder with outlet obstruction treated every 30 minutes post (R)-(-)-phenylephrine hydrochloride challenge; format: functional
[5] = Cmax in rat at 1 mg/kg, po administered via cassette dosing by LC/MS/MS analysis; format: ADME, organism-based; parameters: dose 1 mg/kg, route oral; settings: in vivo
In short: (§2)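 Fed rats dosed orally at 1 mg/kg as 0.5% methylcellulose suspension by cassette dosing; bioavailability also uses an iv arm of 0.1 mg/kg in DMA/1,3-butanediol (1:1). Plasma obtained from blood by centrifugation, deproteinized, and measured by LC/MS/MS. Values are averages of three rats.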

[6] = AUC in rat at 1 mg/kg, po administered via cassette dosing by LC/MS/MS analysis; format: ADME, organism-based; settings: in vivo; in short: as §2
[7] = Mean residence time in rat at 1 mg/kg, po administered via cassette dosing by LC/MS/MS analysis; format: ADME, organism-based; settings: in vivo; in short: as §2
[8] = Volume of distribution at steady state in rat at 0.1 mg/kg, iv administered via cassette dosing by LC/MS/MS analysis; format: ADME, organism-based; settings: in vivo, read-out: Vdss
In short: (§3)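 Cassette dosing iv at 0.1 mg/kg in DMA/1,3-butanediol (1:1) to fed rats. Blood collected after dosing and centrifuged to plasma, which was deproteinized and centrifuged; supernatant concentrations measured by LC/MS/MS.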

[9] = Oral bioavailability in rat at 1 mg/kg administered via cassette dosing by LC/MS/MS analysis; format: ADME, organism-based; settings: in vivo; in short: as §2
Rattus norvegicus [10] = assay: Reduction of urinary frequency in po dosed Sprague-Dawley rat with cyclophosphamide-induced cystitis assessed as increased voiding intervals administered at voiding intervals less <7.2 mins measured after 5 to 35 mins by cystometrogram; format: functional; settings: Urine, read-out: MED
[11] = Total clearance in rat at 0.1 mg/kg, iv administered via cassette dosing by LC/MS/MS analysis; format: ADME, organism-based; settings: in vivo; in short: as §3

Chain of hERG (KCNH2) (Q12809 whole entry): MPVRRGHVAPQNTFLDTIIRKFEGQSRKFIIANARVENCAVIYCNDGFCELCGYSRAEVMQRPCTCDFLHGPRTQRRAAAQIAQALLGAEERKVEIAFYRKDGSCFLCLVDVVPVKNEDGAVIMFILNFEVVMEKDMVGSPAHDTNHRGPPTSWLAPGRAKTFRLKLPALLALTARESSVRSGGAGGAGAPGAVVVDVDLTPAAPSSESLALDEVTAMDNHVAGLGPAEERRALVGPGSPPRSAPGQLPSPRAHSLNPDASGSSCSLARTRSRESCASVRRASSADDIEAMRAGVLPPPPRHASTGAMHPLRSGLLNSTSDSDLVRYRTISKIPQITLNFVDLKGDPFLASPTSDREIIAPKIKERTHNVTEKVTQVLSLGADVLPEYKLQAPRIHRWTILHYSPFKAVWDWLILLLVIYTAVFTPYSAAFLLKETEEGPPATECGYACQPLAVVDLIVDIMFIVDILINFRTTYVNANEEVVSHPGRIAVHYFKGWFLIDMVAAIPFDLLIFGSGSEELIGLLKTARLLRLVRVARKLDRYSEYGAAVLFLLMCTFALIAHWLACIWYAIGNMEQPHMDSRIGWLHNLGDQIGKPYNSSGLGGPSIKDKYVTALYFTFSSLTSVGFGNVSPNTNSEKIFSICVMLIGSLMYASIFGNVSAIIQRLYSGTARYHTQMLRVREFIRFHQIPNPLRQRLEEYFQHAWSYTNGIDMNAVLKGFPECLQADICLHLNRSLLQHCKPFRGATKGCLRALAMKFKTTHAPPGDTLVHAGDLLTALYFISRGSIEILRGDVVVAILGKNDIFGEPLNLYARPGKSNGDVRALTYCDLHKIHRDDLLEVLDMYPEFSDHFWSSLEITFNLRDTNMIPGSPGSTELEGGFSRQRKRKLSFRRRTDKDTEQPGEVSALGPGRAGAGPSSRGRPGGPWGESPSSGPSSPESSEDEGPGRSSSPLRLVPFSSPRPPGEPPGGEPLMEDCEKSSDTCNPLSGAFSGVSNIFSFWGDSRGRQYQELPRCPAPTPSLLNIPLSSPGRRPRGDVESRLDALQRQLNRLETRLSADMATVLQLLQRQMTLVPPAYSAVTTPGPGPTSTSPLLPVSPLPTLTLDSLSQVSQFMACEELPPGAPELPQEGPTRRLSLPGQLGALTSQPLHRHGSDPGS

Ki [1]: 15 nM
SMILES: CC(c1cccc(S(C)(=O)=O)c1)n1cc(Cl)cc(C(N)=O)c1=N (stereo not given)
inhibition at 5 min, 10 µM (hERG (KCNH2)): 19%

SMILES: N=c1c(C(N)=O)cc(Cl)cn1Cc1ccccn1
Ki [1]: 420 nM

SMILES: Cc1cccc(Cn2cc(Cl)cc(C(N)=O)c2=N)c1
Ki [1]: 7.5 nM

Ratio Ki (Homo sapiens [2]): 0.7
Ratio Ki (Homo sapiens [3]): 11
SMILES: CCOc1ccccc1OCCN[C@H](C)Cc1ccc(OC)c(S(N)(=O)=O)c1

Ki [1]: 4.8 nM
SMILES: CS(=O)(=O)c1cc(Cl)cc(Cn2cc(Cl)cc(C(N)=O)c2=N)c1
inhibition at 5 min, 10 µM (hERG (KCNH2)): 14%

SMILES: COc1cccc(Cn2cc(Cl)cc(C(N)=O)c2=N)c1
Ki [1]: 8.7 nM

Ki [1]: 820 nM
SMILES: CC(C)(C)Cn1cc(Cl)cc(C(N)=O)c1=N

SMILES: N=c1c(C(N)=O)cc(Cl)cn1Cc1ccco1
Ki [1]: 160 nM

Ki [1]: 65 nM
SMILES: N=c1c(C(N)=O)cc(Cl)cn1Cc1ccc(C(N)=O)c(Cl)c1
inhibition at 5 min, 10 µM (hERG (KCNH2)): 10%

Cmax [5]: 60.2 ng/mL
AUC [6]: 358 ng·h/mL
MRT [7]: 4.53 h
Vd [8]: 4.43 L/kg
Ki [1]: 1.1 nM
Ratio Ki (Homo sapiens [2]): 200
bioavailability [9]: 84.5%
Ratio Ki (Homo sapiens [3]): 800
clearance [11]: 39.9 mL/min/kg
SMILES: CS(=O)(=O)c1ccc(Cl)cc1Cn1cc(Cl)cc(C(N)=O)c1=N
inhibition (Rattus norvegicus [4]): Dose-dependent effect
ED50 (Rattus norvegicus [4]; read-out: ID50 (the source's name)): 1.3 µg/kg
inhibition (Urinary bladder): Dose-dependent effect
IC30 (Urinary bladder; 0.5 h): 12 nM
inhibition at 5 min, 10 µM (hERG (KCNH2)): 16%
minimal effective dose (Rattus norvegicus [10]): 10 µg/kg

SMILES: N=c1c(C(N)=O)cc(Br)cn1Cc1ccccc1
Ki [1]: 160 nM

SMILES: N=c1c(C(N)=O)cccn1Cc1ccccc1
Ki [1]: 880 nM

SMILES: N=c1c(C(N)=O)cc(Cl)cn1Cc1ccc(Cl)cc1
Ki [1]: 23 nM

Ki [1]: 52 nM
SMILES: CS(=O)(=O)c1cccc(Cn2cc(Cl)cc(C(N)=O)c2=N)c1

SMILES: N=c1c(C(N)=O)cc(Cl)cn1Cc1ccccc1Cl
Ki [1]: 39 nM

SMILES: N#Cc1cccc(Cn2cc(Cl)cc(C(N)=O)c2=N)c1
Ki [1]: 10 nM

SMILES: CN(C)C(=O)c1cc(Cl)cn(Cc2ccccc2)c1=N
Ki [1]: > 940 nM

From ChEMBL document CHEMBL3797060, “Discovery of 5-Chloro-1-(5-chloro-2-(methylsulfonyl)benzyl)-2-imino-1,2-dihydropyridine-3-carboxamide (TAK-259) as a Novel, Selective, and Orally Active α1D Adrenoceptor Antagonist with Antiurinary Frequency Effects: Reducing Human Ether-a-go-go-Related Gene (hERG) Liabilities” (J Med Chem, 2016)
